Measurements as given in ChEMBL document CHEMBL4414574, “Structure-Based Discovery and Development of a Series of Potent and Selective Bromodomain and Extra-Terminal Protein Inhibitors” (J Med Chem, 2019).
Active and inactive are the calls of the source. No cut-off for these calls is given here.

Tests used:
[1] = molecular target: Bromodomain-containing protein 1 (Homo sapiens) (UniProt O95696); assay: Binding affinity to human partial length BRD1 (E556 to A688 residues) expressed in Escherichia coli BL21 cells assessed as residual binding level at 1 uM measured after 1 hr by quantitative PCR based BROMOscan assay relative to control
Sequence of Bromodomain-containing protein 1 (Homo sapiens) (O95696 whole entry, the tested form may be a part): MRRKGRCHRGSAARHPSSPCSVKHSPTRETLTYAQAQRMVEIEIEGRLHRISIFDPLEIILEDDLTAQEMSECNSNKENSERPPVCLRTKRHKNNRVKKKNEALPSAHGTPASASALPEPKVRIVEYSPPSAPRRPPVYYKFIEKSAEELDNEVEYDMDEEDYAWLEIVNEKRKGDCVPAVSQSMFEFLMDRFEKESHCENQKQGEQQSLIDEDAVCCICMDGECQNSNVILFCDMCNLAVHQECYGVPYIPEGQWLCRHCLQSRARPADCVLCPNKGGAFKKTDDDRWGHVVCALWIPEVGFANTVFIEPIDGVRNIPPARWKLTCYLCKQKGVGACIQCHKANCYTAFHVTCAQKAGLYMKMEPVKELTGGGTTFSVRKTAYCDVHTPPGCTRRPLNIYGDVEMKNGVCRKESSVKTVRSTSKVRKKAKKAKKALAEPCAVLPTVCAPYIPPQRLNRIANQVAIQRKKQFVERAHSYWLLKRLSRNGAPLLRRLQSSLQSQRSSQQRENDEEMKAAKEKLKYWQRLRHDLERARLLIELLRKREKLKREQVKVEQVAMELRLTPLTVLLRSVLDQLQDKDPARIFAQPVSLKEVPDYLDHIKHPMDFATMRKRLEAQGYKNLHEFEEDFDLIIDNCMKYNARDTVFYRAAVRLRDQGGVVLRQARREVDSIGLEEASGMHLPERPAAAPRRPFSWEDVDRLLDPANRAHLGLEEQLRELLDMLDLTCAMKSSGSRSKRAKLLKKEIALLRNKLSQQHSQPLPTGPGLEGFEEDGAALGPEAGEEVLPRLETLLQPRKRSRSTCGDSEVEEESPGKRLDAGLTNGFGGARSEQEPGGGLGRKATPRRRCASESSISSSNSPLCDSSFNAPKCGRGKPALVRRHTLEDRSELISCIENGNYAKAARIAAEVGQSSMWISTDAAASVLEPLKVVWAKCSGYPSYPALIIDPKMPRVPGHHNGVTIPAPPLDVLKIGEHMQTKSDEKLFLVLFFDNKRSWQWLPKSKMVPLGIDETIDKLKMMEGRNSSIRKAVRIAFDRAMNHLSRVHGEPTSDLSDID
Outline: (§1)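 A BROMOScan competition-binding panel of 32 bromodomains was run at a single 1 μM compound concentration. Results are primary-screen 'Percent Control', where lower values indicate stronger binding.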

Cytochrome P450 2C19 = Cytochrome P450 2C19 (Homo sapiens, UniProt P33261); assay: Time-dependent inhibition of CYP2C19 in human liver microsomes at 10 uM using mephenytoin as substrate preincubated up to 30 mins followed by NADPH generating system addition and measured after 10 mins; assay type: ADME
Sequence of Cytochrome P450 2C19 (P33261 whole entry): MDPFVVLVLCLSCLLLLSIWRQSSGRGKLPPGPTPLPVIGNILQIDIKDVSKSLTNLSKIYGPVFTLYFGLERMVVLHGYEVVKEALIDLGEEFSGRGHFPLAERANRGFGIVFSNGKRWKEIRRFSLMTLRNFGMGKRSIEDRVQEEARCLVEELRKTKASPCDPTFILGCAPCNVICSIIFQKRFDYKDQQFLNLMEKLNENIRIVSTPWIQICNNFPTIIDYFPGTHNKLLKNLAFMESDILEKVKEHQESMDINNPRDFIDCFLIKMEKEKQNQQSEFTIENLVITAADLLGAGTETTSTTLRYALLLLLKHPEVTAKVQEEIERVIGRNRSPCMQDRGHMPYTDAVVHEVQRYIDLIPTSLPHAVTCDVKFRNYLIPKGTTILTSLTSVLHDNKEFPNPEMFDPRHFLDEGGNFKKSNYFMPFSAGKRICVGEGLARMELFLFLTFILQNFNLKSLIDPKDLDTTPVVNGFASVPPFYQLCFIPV
Outline: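 Human liver microsomes 0.2 mg/mL, 100 mM phosphate pH 7.4, 10 μM test compound, preincubated 0, 5, 10 and 30 min at 37 °C; then NADPH plus probe cocktail (5 μM midazolam, 50 μM testosterone, 5 μM dextromethorphan, 10 μM diclofenac, 50 μM phenacetin, 50 μM S-(+)-mephenytoin) added; 10 min reaction; kobs in units of 10^-4/min.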

SK-OV-3 = assay: Antiproliferative activity against human SKOV3 cells after 72 hrs by CCK8 or SRB assay; assay type: functional, cell-based
HuTu80 = assay: Antiproliferative activity against human HuTu 80 cells after 72 hrs by CCK8 or SRB assay; assay type: functional, cell-based
[2] = molecular target: Protein polybromo-1 (Homo sapiens) (UniProt Q86U86); assay: Binding affinity to human partial length PB1 bromodomain 2 (S178 to E291 residues) expressed in Escherichia coli BL21 cells assessed as residual binding level at 1 uM measured after 1 hr by quantitative PCR based BROMOscan assay relative to control
Sequence of Protein polybromo-1 (Homo sapiens) (Q86U86 whole entry, the tested form may be a part): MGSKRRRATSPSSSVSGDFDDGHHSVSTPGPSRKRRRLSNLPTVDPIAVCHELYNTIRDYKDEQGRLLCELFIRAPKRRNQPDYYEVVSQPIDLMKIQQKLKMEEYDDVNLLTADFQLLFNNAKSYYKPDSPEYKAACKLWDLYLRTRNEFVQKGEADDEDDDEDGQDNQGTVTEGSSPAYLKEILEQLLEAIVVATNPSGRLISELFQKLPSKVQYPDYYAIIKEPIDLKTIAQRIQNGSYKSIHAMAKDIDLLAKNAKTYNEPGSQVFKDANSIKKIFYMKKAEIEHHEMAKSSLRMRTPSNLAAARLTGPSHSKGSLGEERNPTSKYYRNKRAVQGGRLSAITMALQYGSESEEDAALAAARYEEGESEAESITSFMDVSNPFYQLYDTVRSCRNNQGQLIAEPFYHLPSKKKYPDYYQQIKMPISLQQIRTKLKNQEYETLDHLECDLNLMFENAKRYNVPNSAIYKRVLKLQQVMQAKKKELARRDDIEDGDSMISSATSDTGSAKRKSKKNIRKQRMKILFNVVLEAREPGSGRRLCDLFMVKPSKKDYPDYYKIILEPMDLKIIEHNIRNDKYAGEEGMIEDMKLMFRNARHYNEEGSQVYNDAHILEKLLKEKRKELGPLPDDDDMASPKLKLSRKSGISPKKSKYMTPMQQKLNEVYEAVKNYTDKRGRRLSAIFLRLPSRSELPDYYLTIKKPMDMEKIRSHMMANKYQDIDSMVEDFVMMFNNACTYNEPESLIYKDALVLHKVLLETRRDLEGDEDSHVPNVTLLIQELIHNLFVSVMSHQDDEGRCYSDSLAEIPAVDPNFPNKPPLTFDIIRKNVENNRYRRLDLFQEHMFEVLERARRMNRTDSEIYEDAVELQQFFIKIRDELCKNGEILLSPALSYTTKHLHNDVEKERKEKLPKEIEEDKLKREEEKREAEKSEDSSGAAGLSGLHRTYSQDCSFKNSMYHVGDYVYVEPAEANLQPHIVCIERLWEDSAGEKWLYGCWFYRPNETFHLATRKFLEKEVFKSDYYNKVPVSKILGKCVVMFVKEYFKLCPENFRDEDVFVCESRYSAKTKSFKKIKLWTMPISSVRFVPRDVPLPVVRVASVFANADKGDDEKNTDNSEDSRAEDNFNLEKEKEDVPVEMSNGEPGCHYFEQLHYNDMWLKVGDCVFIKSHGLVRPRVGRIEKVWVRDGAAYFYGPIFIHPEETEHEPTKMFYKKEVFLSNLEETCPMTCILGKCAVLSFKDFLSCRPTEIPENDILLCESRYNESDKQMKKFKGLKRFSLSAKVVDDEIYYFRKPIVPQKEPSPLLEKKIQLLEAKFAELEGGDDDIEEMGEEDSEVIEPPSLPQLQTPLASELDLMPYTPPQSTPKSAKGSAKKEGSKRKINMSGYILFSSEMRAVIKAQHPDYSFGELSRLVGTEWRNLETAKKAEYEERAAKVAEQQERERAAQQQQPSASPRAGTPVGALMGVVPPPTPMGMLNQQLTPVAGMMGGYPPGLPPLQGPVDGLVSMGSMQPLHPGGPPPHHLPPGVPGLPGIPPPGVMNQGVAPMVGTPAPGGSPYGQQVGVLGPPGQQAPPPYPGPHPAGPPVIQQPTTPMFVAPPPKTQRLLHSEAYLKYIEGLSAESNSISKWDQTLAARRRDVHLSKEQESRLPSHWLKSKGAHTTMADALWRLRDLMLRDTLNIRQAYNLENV
Outline: (§2)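 Bromodomain panel screen (32 bromodomains) run at 1 μM single concentration; primary binding reported as 'Percent Control', lower values meaning stronger interaction.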

[3] = Tmax in ICR mouse plasma at 50 mg/kg, po administered via gavage measured after 0.25 to 24 hrs by UPLC/MS analysis; assay type: ADME, organism-based
Outline: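 Male ICR mice dosed orally at 50 mg/kg in 1% DMSO/0.5% HPMC; drug measured in plasma and brain.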

[4] = Drug uptake in tumor of Balb/c nude mouse xenografted with human MV4-11 cells at 25 to 50 mg/kg, po measured after 8 hrs; assay type: ADME, organism-based, Neoplasm; conditions: in vivo
Outline: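 MV4-11 xenografts in BALB/c nude mice given oral compound; drug concentrations in plasma and tumor tissue measured at 1 h and 8 h after dosing.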

[5] = AUC (0 to infinity) in rat plasma at 10 mg/kg, po; assay type: ADME, organism-based; parameters: dose 10 mg/kg, route oral, time infinity
Outline: (§3)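 Compound was given orally or intravenously in 1% DMSO/0.5% HPMC vehicle. Concentrations in plasma, or in brain where stated, gave Tmax, Cmax, T1/2, AUC0-t and AUC0-inf.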

[6] = AUC (0 to infinity) in ICR mouse plasma at 100 mg/kg, po administered via gavage measured after 0.25 to 24 hrs by UPLC/MS analysis; assay type: ADME, organism-based; parameters: dose 100 mg/kg, time infinity, route oral
Outline: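 Male ICR mice were dosed orally in 1% DMSO/0.5% HPMC vehicle. Plasma (and brain, where stated) concentrations gave Tmax, Cmax, T1/2, AUC0-t and AUC0-inf.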

[7] = AUC (0 to t) in rat plasma at 3 mg/kg, iv; assay type: ADME, organism-based; outline: as §3
[8] = molecular target: E3 ubiquitin-protein ligase TRIM33 (Homo sapiens) (UniProt Q9UPN9); assay: Binding affinity to human partial length TRIM33 (D882 to A1087 residues) expressed in Escherichia coli BL21 cells assessed as residual binding level at 1 uM measured after 1 hr by quantitative PCR based BROMOscan assay relative to control; outline: as §2
Sequence of E3 ubiquitin-protein ligase TRIM33 (Homo sapiens) (Q9UPN9 whole entry, the tested form may be a part): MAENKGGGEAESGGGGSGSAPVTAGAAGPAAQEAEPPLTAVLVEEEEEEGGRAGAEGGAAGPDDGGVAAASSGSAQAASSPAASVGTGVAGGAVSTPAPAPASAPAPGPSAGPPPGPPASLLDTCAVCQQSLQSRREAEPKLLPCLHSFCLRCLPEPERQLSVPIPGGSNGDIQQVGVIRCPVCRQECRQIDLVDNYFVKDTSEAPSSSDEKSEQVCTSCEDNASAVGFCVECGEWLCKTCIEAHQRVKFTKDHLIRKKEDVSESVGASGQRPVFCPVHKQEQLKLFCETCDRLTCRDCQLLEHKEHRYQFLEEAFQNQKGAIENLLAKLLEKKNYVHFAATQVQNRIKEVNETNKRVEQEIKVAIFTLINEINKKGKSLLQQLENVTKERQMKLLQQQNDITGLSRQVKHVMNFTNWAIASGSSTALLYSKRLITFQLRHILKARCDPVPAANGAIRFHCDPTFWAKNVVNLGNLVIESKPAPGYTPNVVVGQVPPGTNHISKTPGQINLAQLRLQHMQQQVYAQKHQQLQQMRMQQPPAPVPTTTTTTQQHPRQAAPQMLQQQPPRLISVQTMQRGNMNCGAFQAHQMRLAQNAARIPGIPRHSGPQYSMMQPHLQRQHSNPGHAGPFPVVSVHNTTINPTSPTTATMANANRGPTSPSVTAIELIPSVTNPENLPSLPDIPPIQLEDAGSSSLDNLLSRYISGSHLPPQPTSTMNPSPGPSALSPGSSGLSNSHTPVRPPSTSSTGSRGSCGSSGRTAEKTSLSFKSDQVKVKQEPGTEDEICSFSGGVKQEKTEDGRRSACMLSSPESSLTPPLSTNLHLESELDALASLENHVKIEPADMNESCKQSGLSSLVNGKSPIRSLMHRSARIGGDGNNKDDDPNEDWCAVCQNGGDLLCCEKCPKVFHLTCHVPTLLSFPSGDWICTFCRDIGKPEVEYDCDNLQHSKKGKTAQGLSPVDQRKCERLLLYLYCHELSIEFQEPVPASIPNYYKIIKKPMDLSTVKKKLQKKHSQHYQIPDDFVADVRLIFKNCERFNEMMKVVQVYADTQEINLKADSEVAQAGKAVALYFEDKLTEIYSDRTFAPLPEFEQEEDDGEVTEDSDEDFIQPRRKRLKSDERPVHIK

[9] = AUC (0 to infinity) in rat brain at 50 mg/kg, po; assay type: ADME, organism-based; parameters: dose 50 mg/kg, time infinity, route oral; outline: as §3
[10] = Clearance in dog liver microsomes; assay type: ADME, Canis lupus familiaris, Microsome; conditions: read-out: CLH
MM1.S = assay: Antiproliferative activity against human MM1S cells after 72 hrs by CCK8 or SRB assay; assay type: functional, cell-based
Outline: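 IC50 against MM.1S cell proliferation was taken as the mean of three independent experiments, each run in triplicate, reported with SEM.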

MV4-11 [11] = assay: Induction of apoptosis in human MV4-11 cells assessed as increase in cleaved caspase-7 level after 24 hrs by Western blot analysis; assay type: functional, cell-based
Outline: (§4)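 MV4-11 cells exposed to compound at the indicated doses for 24 h; lysates probed by Western blotting for the target protein, with GAPDH as loading control.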

[12] = AUC (0 to infinity) in dog plasma at 3 mg/kg, po; assay type: ADME, organism-based, Canis lupus familiaris; parameters: dose 3 mg/kg, route oral, time infinity; outline: as §3
MV4-11 [13] = assay: Antitumor activity against human MV4-11 cells xenografted in Balb/c nude mouse assessed as tumor growth inhibition at 25 mg/kg, po administered once daily and measured twice a week by caliper method relative to control; assay type: functional; conditions: MV4-11, po, read-out: TGI
[14] = molecular target: Bromodomain-containing protein 2 (Homo sapiens) (UniProt P25440); assay: Binding affinity to human partial length BRD2 bromodomain 2 isoform 1 (E348 to D455 residues) expressed in Escherichia coli BL21 cells assessed as residual binding level at 1 uM measured after 1 hr by quantitative PCR based BROMOscan assay relative to control; outline: as §1
[15] = Bioavailability in dog at 1 mg/kg, iv; assay type: ADME, organism-based, Canis lupus familiaris; conditions: in vivo
CYP3A4 = CYP3A4 (Homo sapiens, UniProt P08684); assay: Reversible inhibition of CYP3A4 in human liver microsomes at 10 uM using midazolam or testosterone as substrate preincubated for 5 mins followed by NADPH addition and measured after 20 mins relative to control; assay type: ADME; conditions: probe midazolam or testosterone
Sequence of CYP3A4 (P08684 whole entry): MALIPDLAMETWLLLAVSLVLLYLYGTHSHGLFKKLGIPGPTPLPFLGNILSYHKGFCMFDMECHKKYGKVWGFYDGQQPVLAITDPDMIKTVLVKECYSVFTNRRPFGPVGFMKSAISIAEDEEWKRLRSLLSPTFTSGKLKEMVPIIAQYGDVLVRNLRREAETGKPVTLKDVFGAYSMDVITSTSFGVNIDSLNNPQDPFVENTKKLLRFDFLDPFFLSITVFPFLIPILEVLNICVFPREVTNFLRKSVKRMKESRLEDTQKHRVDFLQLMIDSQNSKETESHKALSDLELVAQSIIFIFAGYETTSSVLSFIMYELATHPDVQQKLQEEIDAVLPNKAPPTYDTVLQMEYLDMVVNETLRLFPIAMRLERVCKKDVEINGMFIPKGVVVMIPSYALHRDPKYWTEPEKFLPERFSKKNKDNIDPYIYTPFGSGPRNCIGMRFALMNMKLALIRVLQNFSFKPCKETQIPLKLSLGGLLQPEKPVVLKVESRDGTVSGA
Outline: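 Human liver microsomes 0.2 mg/mL, 100 mM phosphate pH 7.4, 10 μM test compound, probe cocktail (10 μM midazolam, 100 μM testosterone, 10 μM dextromethorphan, 20 μM diclofenac, 100 μM phenacetin, 100 μM mephenytoin); organic solvent <1%; 5 min preincubation at 37 °C, started with NADPH-generating system, 20 min reaction; metabolite formation expressed relative to PBS control.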

[16] = Cmax in ICR mouse brain at 50 mg/kg, po administered via gavage measured after 0.25 to 24 hrs by UPLC/MS analysis; assay type: ADME, organism-based; parameters: dose 50 mg/kg, route oral
Outline: (§5)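 Male ICR mice dosed orally in 1% DMSO/0.5% HPMC vehicle; plasma or brain drug levels used to derive Tmax, Cmax, AUC0-t, AUC0-inf and T1/2.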

AGS = assay: Antiproliferative activity against human AGS cells after 72 hrs by CCK8 or SRB assay; assay type: functional, cell-based
MV4-11 [17] = assay: Induction of apoptosis in human MV4-11 cells assessed as decrease in full-length caspase-8 level at 10 to 1000 nM after 24 hrs by Western blot analysis; assay type: functional, cell-based; outline: as §4
[18] = Toxicity in Balb/c nude mouse xenografted with human MV4-11 cells assessed as effect on mouse survival at 10 to 50 mg/kg, administered once daily; assay type: organism-based; conditions: in vivo
MV4-11 [19] = assay: Antitumor activity against human MV4-11 cells xenografted in po dosed Balb/c nude mouse assessed as tumor growth inhibition administered once daily and measured twice a week by caliper method; assay type: functional, organism-based
[20] = Cmax in ICR mouse at 10 mg/kg, po administered via gavage measured after 0.25 to 24 hrs by UPLC/MS analysis; assay type: ADME, organism-based; parameters: dose 10 mg/kg, route oral; conditions: in vivo; outline: as §5
RKO = assay: Antiproliferative activity against human RKO cells after 72 hrs by CCK8 or SRB assay; assay type: functional, cell-based

## Cc1ccc(-n2nc(C(=O)N3C[C@@H](C)N[C@@H](C)C3)nc2-c2ccc3c(c2)N(C2CCCC2)[C@H](C)C(=O)N3C)cc1
[1]
  Activity: 50 to 70%
Cytochrome P450 2C19
  TDI: Not Active
SK-OV-3
  Activity: Active
HuTu80
  Activity: Active
[2]
  Activity: 70 to 100%
[3]
  Tmax: 1 h
[4]
  Drug uptake: Active
[5]
  AUC(0-inf): 1270 ng·h/mL
[6]
  AUC(0-inf): 82400 ng·h/mL
[7]
  AUC(0-t): 2010 ng·h/mL
[8]
  Activity: 70 to 100%
[9]
  AUC(0-inf): 399 ng·h/mL
[10]
  microsomal CLint: 77 µL/min/mg
MM1.S
  IC50: 2.3 nM
MV4-11 [11]
  Activity: Dose-dependent effect
[12]
  AUC(0-inf): 798 ng·h/mL
MV4-11 [13]
  inhibition in vivo at 25 mg/kg: 89.7%
[14]
  Activity: < 5%
[15]
  bioavailability: 34.3%
CYP3A4
  inhibition at 20 min, 10 µM: 23 to 28%
[16]
  Cmax: 377 ng/mL
AGS
  Activity: Active
MV4-11 [17]
  Activity: Active
[18]
  Activity: Non-Toxic
MV4-11 [19]
  TGI: Dose-dependent effect
[20]
  Cmax: 1900 ng/mL
RKO
  Activity: Active
